Activity calls are given as the source filed them. The calls are words filed in the database; no cut-off is given here.
What was measured:
Escherichia coli = experiment: Antibacterial activity against Escherichia coli A1235 assessed as inhibition of bacterial growth at 125 uM incubated for 24 to 48 hrs by microdilution broth method; type: functional, organism-based; settings: time 24-48 hrs
Klebsiella pneumoniae = experiment: Antibacterial activity against ESBL positive Klebsiella pneumoniae C1914 assessed as inhibition of bacterial growth at 125 uM incubated for 24 to 48 hrs by microdilution broth method; type: functional, organism-based; settings: time 24-48 hrs
[1] = tested on: Mycobacterium tuberculosis; experiment: Antitubercular activity against Mycobacterium tuberculosis CNCTC My 331/88 (H37Rv) infected in MONO-MAC-6 cells assessed as inhibition of bacterial growth measured after 48 hrs of incubation by MTT based ELISA; type: functional, organism-based; settings: MONO-MAC-6, 48 h
Summary of the method: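 MonoMac6 cells in RPMI-1640 with 10% FBS, 2 mM glutamine and gentamicin, seeded at 6.5 × 10³ cells/well the day before. Treated 48 h at 2.56 × 10⁻³–250 μM in incomplete medium with 1% DMSO. Read by MTT (3.5 h), formazan in DMSO, absorbance at 540/620 nm. IC50 from dose-response curves.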

[2] = tested on: Mycobacterium tuberculosis; experiment: Antitubercular activity against Mycobacterium tuberculosis CNCTC My 331/88 (H37Rv) infected in MONO-MAC-6 cells assessed as reduction in colony forming unit growth at 25 uM measured after 48 hrs of incubation by MTT based ELISA relative to control; type: functional; design: scale not given: the % may be the effect or the level left

For `Nc1nc(N2CCOCC2)nc2ncn(Cc3ccc4ccccc4c3)c12`, the Activity (Escherichia coli) was “inactive” and the Activity (Klebsiella pneumoniae) was “inactive”.

With `CCOc1nc(N2CCOCC2)nc2ncn(Cc3ccc4ccccc4c3)c12` the Activity (Escherichia coli) was “inactive” and the Activity (Klebsiella pneumoniae) was “inactive”.

In the case of `CCNc1nc(N2CCOCC2)nc2ncn(Cc3ccc4ccccc4c3)c12`, the Activity (Escherichia coli) is reported as “inactive”, the Activity (Klebsiella pneumoniae) is reported as “inactive” and the IC50 [1] is reported as 57 µM. For the same molecule, the Activity [2] was “>=80%”.
